From ChEMBL document CHEMBL4376814, “Novel cyclin-dependent kinase 9 (CDK9) inhibitor with suppression of cancer stemness activity against non-small-cell lung cancer” (Eur J Med Chem, 2019)

Assays:
[1] = biological target: Fibroblast growth factor receptor 3 (Homo sapiens) (UniProt P22607); assay: Inhibition of recombinant human FGFR3 (447 to 761 residues) at 1 uM using poly(Glu, Tyr) 4:1 as substrate measured after 40 mins in presence of [gamma33P]ATP by scintillation counting method relative to control
A549 [2] = assay: Induction of apoptosis in human A549 cells assessed as early apoptotic cells at 1 uM after 48 hrs by AnnexinV-FITC/PI staining-based flow cytometric analysis (reference value: 2.91%); format: functional
NCI-H1299 [3] = assay: Inhibition of colony formation in human H1299 cells after 12 days by crystal violet staining based assay; format: functional, cell-based
In short: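 Cells exposed to compound, then washed, trypsinized and reseeded at 300 cells per well in 6-well plates. Colonies grew 10-14 days (legend: 12 days), were fixed in methanol 30 min, stained overnight with 0.5% crystal violet and imaged.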

[4] = biological target: NUAK family SNF1-like kinase 2 (Homo sapiens) (UniProt Q9H093); assay: Inhibition of recombinant full-length human NUAK2 at 1 uM using KKKVSRSGLYRSPSMPENLNRPR as substrate measured after 40 mins in presence of [gamma33P]ATP by scintillation counting method relative to control
[5] = system: Ribosomal protein S6 kinase beta-1 (Homo sapiens), P23443 [T412E]; assay: Inhibition of recombinant full-length human p70S6K (1 to 421 residues) T412E mutant at 1 uM using KKRNRTLTV as substrate measured after 40 mins in presence of [gamma33P]ATP by scintillation counting method relative to control
Sequence of Ribosomal protein S6 kinase beta-1 (Homo sapiens), P23443 [T412E] (P23443 whole entry T412E, looked up, the tested form may be a part): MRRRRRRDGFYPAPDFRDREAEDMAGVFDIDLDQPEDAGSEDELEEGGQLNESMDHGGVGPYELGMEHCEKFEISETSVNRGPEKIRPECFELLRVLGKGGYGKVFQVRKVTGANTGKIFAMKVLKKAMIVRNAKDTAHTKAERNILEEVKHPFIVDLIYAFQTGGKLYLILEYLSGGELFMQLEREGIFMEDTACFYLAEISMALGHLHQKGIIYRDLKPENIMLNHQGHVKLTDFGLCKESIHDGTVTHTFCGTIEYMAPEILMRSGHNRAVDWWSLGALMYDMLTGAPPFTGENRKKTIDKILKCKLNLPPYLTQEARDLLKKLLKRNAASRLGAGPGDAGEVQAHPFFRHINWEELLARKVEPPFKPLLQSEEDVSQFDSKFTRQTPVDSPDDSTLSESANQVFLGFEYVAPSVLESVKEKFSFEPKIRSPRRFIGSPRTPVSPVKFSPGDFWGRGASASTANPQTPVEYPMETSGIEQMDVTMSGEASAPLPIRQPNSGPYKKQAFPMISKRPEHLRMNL

NCI-H1299 [6] = assay: Induction of cell cycle arrest in human H1299 cells assessed as reduction in accumulation of cells at S phase at 1 uM after 24 hrs by propidium iodide/RNase staining based flow cytometric analysis (reference value: 24.5%); format: functional; set-up: scale not given: the % may be the effect or the level left
In short: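 A549 and H1299 plated at 5×10^5 cells/mL in 6-well plates, treated after adherence for 24 h. Washed with PBS, fixed overnight in ice-cold 75% ethanol, stained with propidium iodide plus RNase A for 30 min at 37 °C, analysed by flow cytometry for phase distribution. Means ± SD, three independent experiments.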

[7] = biological target: Serine/threonine-protein kinase mTOR (Homo sapiens) (UniProt P42345); assay: Inhibition of recombinant full-length human mTOR at 1 uM after 40 mins in presence of [gamma33P]ATP by scintillation counting method relative to control
[8] = biological target: Activin receptor type-1-like (Homo sapiens) (UniProt P37023); assay: Inhibition of recombinant human ALK1 (142 to end residues) at 1 uM using casein as substrate measured after 40 mins in presence of [gamma33P]ATP by scintillation counting method relative to control
Sequence of Activin receptor type-1-like (Homo sapiens) (P37023 whole entry): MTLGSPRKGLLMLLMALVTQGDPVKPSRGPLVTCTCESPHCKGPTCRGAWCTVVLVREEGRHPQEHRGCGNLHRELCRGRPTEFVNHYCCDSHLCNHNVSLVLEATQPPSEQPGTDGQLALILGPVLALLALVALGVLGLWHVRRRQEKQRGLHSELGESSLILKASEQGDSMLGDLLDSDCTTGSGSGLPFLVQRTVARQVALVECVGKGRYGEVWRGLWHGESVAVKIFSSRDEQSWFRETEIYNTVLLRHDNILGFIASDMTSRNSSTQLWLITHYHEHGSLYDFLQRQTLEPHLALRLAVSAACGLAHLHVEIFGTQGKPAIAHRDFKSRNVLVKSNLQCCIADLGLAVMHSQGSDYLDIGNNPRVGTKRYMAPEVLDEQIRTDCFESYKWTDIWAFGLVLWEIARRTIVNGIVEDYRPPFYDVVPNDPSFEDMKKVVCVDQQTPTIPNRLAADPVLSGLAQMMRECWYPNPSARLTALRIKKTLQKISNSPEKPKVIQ

[9] = system: Tyrosine-protein kinase BTK (Homo sapiens), Q06187 [R28H]; assay: Inhibition of full-length recombinant human BTK R28H mutant at 1 uM using LSNLYHQGKFLQTFCGSPLYRRR as substrate measured after 40 mins in presence of [gamma33P]ATP by scintillation counting method relative to control
In short: (§1)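 Single-point inhibition at 1 µM was measured in the Eurofins KinaseProfiler panel. Values are the mean of two independent experiments.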

[10] = biological target: Serine/threonine-protein kinase MAK (Homo sapiens) (UniProt P20794); assay: Inhibition of recombinant full-length human MAK at 1 uM using RRRFRPASPLRGPPK as substrate measured after 120 mins in presence of [gamma33P]ATP by scintillation counting method relative to control
[11] = biological target: Serine/threonine-protein kinase MRCK beta (Homo sapiens) (UniProt Q9Y5S2); assay: Inhibition of recombinant human MRCKbeta (1 to 473 residues) at 1 uM using KKRNRTLTV as substrate measured after 40 mins in presence of [gamma33P]ATP by scintillation counting method relative to control
[12] = biological target: Insulin-like growth factor 1 receptor (Homo sapiens) (UniProt P08069); assay: Inhibition of recombinant human IGF1R (959 to end residues) at 1 uM using KKKSPGEYVNIEFG as substrate measured after 40 mins in presence of [gamma33P]ATP by scintillation counting method relative to control
Sequence of Insulin-like growth factor 1 receptor (Homo sapiens) (P08069 31-736 limits assumed): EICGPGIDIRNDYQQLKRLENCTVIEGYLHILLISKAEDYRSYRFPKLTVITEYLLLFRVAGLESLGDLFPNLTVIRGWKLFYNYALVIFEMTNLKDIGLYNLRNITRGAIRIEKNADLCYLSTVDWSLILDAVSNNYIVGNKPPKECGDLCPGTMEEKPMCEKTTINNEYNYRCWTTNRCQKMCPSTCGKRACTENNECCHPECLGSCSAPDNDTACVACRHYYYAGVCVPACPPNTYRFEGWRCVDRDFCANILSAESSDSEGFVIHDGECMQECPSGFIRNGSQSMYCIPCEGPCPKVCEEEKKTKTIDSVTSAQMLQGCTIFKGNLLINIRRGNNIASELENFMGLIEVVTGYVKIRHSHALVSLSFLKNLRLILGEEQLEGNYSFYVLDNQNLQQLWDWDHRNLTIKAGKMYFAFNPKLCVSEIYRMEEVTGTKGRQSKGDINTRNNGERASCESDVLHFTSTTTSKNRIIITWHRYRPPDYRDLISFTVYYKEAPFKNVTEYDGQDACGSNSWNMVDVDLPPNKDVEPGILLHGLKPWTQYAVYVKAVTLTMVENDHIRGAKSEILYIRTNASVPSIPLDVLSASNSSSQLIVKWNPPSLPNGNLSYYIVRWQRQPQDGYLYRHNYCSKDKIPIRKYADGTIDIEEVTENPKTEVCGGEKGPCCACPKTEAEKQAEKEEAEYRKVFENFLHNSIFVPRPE
Sequence of Insulin-like growth factor 1 receptor (Homo sapiens) (P08069 741-1367 limits assumed): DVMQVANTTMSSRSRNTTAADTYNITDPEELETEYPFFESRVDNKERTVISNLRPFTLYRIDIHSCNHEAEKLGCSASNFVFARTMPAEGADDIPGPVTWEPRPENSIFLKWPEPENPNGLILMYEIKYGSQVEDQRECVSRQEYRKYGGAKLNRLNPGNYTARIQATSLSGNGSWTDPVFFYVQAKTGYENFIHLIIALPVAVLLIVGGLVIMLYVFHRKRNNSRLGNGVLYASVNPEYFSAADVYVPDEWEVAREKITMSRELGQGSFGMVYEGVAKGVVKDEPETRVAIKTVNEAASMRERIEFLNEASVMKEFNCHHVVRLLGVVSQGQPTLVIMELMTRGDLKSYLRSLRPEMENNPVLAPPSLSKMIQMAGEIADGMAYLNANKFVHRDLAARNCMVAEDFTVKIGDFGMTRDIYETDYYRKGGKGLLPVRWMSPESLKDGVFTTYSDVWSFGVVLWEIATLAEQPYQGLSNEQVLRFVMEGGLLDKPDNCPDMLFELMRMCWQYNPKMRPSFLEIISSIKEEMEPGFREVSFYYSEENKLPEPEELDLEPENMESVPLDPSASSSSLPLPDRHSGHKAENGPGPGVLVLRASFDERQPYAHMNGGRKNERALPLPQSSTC

[13] = biological target: Protein kinase C delta type (Homo sapiens) (UniProt Q05655); assay: Inhibition of recombinant human PKCdelta (2 to end residues) at 1 uM using ERMRPRKRQGSVRRR as substrate measured after 40 mins in presence of [gamma33P]ATP by scintillation counting method relative to control
Sequence of Protein kinase C delta type (Homo sapiens) (Q05655 whole entry, looked up): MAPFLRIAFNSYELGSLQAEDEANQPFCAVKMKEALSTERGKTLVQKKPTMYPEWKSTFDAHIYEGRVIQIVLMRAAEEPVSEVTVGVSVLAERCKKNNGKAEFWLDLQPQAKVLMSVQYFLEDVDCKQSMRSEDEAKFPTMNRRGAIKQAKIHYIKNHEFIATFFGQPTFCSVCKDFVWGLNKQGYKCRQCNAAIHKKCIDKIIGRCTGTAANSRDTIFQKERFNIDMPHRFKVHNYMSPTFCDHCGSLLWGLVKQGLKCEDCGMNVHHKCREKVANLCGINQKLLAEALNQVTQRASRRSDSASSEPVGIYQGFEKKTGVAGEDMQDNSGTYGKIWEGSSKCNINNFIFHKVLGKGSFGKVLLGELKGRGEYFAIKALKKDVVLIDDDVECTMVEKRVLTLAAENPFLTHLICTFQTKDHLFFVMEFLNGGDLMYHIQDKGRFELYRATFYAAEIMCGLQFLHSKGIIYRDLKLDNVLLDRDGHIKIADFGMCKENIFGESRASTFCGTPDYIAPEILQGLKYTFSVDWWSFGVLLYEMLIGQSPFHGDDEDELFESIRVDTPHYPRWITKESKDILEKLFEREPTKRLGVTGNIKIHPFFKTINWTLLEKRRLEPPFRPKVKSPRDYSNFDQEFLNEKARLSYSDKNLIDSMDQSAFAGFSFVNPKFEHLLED

[14] = biological target: Dual specificity mitogen-activated protein kinase kinase 7 (Homo sapiens) (UniProt O14733); assay: Inhibition of recombinant human MKK7 (2 to end residues) at 1 uM using unactive JNK1a1 as substrate measured after 40 mins in presence of [gamma33P]ATP by scintillation counting method relative to control
Sequence of Dual specificity mitogen-activated protein kinase kinase 7 (Homo sapiens) (O14733 whole entry): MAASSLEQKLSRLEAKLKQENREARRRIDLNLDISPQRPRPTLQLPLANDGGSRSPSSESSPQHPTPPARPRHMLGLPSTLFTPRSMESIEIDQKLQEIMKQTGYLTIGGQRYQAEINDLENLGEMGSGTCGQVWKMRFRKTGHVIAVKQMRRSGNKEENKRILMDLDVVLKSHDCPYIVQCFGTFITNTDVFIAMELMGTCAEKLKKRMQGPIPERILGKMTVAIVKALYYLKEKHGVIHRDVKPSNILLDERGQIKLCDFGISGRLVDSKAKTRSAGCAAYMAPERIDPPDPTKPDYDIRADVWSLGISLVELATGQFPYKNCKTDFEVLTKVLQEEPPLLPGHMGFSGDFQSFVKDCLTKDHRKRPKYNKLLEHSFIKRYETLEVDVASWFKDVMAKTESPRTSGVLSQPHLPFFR

[15] = system: Serine/threonine-protein kinase Nek4 (Homo sapiens), P51957 [P225A]; assay: Inhibition of recombinant full-length human NEK4 P225A mutant at 1 uM using myelin basic protein as substrate measured after 40 mins in presence of [gamma33P]ATP by scintillation counting method relative to control
A549 [16] = assay: Inhibition of tumorsphere formation in human A549 cells assessed as reduction in side population ratio by PI/Hoechst 33342 staining based flow cytometry; format: functional, cell-based
[17] = biological target: cGMP-dependent protein kinase 2 (Homo sapiens) (UniProt Q13237); assay: Inhibition of recombinant full-length human PRKG2 at 1 uM using KKLRRTLSFAEPG as substrate measured after 40 mins in presence of [gamma33P]ATP by scintillation counting method relative to control
Sequence of cGMP-dependent protein kinase 2 (Homo sapiens) (Q13237 whole entry): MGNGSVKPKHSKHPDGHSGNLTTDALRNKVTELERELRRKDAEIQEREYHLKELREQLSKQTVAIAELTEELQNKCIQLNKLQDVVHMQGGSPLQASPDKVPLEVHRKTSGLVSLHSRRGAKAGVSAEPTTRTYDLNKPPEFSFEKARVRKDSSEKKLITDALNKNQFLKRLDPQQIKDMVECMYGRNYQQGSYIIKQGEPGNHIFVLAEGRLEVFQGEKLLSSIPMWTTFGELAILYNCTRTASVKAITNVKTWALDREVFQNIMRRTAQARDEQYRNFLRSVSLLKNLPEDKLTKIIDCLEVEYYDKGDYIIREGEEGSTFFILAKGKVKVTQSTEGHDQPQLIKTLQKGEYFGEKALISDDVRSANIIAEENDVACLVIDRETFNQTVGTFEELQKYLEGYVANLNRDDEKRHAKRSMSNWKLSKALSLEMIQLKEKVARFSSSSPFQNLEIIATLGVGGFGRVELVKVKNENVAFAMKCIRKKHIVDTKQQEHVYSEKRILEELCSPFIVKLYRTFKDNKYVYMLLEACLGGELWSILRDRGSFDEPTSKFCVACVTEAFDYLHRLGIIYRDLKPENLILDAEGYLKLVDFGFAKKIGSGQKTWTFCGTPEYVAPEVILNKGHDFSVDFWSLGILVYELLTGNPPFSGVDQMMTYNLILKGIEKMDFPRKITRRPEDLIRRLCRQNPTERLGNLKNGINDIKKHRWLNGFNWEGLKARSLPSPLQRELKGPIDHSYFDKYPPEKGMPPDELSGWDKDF

Homo sapiens [18] = species on record: Homo sapiens; assay: Inhibition of recombinant human MAPKAPK2 A399G mutant (46 to end residues) at 1 uM using KKLNRTLSVA as substrate measured after 40 mins in presence of [gamma33P]ATP by scintillation counting method relative to control; in short: as §1
[19] = biological target: Ribosomal protein S6 kinase alpha-6 (Homo sapiens) (UniProt Q9UK32); assay: Inhibition of recombinant full-length human Rsk4 at 1 uM using LRRASLG as substrate measured after 40 mins in presence of [gamma33P]ATP by scintillation counting method relative to control
[20] = biological target: Insulin receptor (Homo sapiens) (UniProt P06213); assay: Inhibition of recombinant human activated IR (1005 to 1310 residues) at 1 uM using KKKSPGEYVNIEFG as substrate measured after 40 mins in presence of [gamma33P]ATP by scintillation counting method relative to control
[21] = biological target: MAP kinase-interacting serine/threonine-protein kinase 2 (Homo sapiens) (UniProt Q9HBH9); assay: Inhibition of recombinant full-length human Mnk2 at 1 uM using myelin basic protein as substrate measured after 40 mins in presence of [gamma33P]ATP by scintillation counting method relative to control
[22] = biological target: Serine/threonine-protein kinase PAK 4 (Homo sapiens) (UniProt O96013); assay: Inhibition of recombinant human PAK4 (295 to end residues) at 1 uM using myelin basic protein as substrate measured after 40 mins in presence of [gamma33P]ATP by scintillation counting method relative to control
Sequence of Serine/threonine-protein kinase PAK 4 (Homo sapiens) (O96013 whole entry, looked up): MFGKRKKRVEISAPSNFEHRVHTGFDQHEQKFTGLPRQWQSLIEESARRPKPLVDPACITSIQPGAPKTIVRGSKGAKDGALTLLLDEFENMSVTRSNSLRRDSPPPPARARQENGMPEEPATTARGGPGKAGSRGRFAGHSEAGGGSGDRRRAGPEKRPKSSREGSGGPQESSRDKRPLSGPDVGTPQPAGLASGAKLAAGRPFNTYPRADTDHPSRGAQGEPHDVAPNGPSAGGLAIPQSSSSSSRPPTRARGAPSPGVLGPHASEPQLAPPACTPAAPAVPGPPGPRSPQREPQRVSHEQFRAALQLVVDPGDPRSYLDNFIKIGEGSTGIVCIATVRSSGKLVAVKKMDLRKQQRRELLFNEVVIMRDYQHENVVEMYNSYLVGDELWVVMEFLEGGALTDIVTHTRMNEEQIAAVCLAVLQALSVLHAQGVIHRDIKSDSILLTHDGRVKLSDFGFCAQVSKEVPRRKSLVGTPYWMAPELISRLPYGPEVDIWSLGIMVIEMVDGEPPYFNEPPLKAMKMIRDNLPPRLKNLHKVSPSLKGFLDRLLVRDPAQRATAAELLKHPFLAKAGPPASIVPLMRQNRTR

Homo sapiens [23] = species on record: Homo sapiens; assay: Inhibition of recombinant human PRAK R291E mutant at 1 uM using KKLRRTLSVA as substrate measured after 40 mins in presence of [gamma33P]ATP by scintillation counting method relative to control

CN(C)C(=O)c1cc2cnc(Nc3ccc(NC(=O)CCCCCCCN=C=S)cc3)nc2n1C1CCCC1
inhibition [1]: 28%
Activity (A549 [2]): 1.06%
inhibition (NCI-H1299 [3]): Dose-dependent effect
inhibition [4]: 66%
inhibition [5]: 40%
Activity (NCI-H1299 [6]): 11.2%
inhibition [7]: -1%
inhibition [8]: -5%
inhibition [9]: 1%
inhibition [10]: 94%
inhibition [11]: 7%
inhibition [12]: -10%
inhibition [13]: 8%
inhibition [14]: 35%
inhibition [15]: 63%
inhibition (A549 [16]): Dose-dependent effect
inhibition [17]: 0%
inhibition (Homo sapiens [18]): 1%
inhibition [19]: 38%
inhibition [20]: -7%
inhibition [21]: 68%
inhibition [22]: 10%
inhibition (Homo sapiens [23]): 3%
